Test results taken from paper PMC8248323 (Clinical Pharmacology in Drug Development, 2021).
Where two headings read alike, the source gives them in different places.

How the values were obtained:
CYP3A [1] = experiment: in vitro; type: in vitro ADME
CYP3A [2] = type: in vitro ADME; conditions: in vitro
CYP1A2 = CYP1A2 (Homo sapiens, UniProt P05177); experiment: In vitro CYP inhibition; type: in vitro ADME
CYP2B6 = CYP2B6 (Homo sapiens, UniProt P20813); type: in vitro ADME; conditions: in vitro
CYP2C8 = CYP2C8 (Homo sapiens, UniProt P10632); experiment: In vitro CYP inhibition; type: in vitro ADME
CYP2C9 = CYP2C9 (Homo sapiens, UniProt P11712); experiment: In vitro CYP inhibition; type: in vitro ADME
CYP2A6 = CYP2A6 (Homo sapiens, UniProt P11509); experiment: In vitro CYP inhibition; type: in vitro ADME
CYP2C19 = CYP2C19 (Homo sapiens, UniProt P33261); experiment: In vitro CYP inhibition; type: in vitro ADME
CYP2E1 = CYP2E1 (Homo sapiens, UniProt P05181); experiment: In vitro CYP inhibition; type: in vitro ADME
P‐gp [3] = target: T1, P‐gp (Homo sapiens, UniProt P08183); experiment: In vitro transporter inhibition; type: in vitro ADME
[4] = target: breast cancer resistance protein (Homo sapiens, UniProt Q9UNQ0); experiment: In vitro transporter inhibition; type: in vitro ADME
bile salt export pump = bile salt export pump (Homo sapiens, UniProt O95342); experiment: In vitro transporter inhibition; type: in vitro ADME
OAT3 = OAT3 (Homo sapiens, UniProt Q8TCC7); experiment: In vitro transporter inhibition; type: in vitro ADME
OATP1B1 [5] = target: T2, OATP1B1 (Homo sapiens, UniProt Q9Y6L6); experiment: In vitro transporter inhibition; type: in vitro ADME
OATP1B3 [6] = target: T3, OATP1B3 (Homo sapiens, UniProt Q9NPD5); experiment: In vitro transporter inhibition; type: in vitro ADME
OCT1 = OCT1 (Homo sapiens, UniProt O15245); experiment: In vitro transporter inhibition; type: in vitro ADME
MATE2‐K = MATE2‐K (Homo sapiens, UniProt Q86VL8); experiment: In vitro transporter inhibition; type: in vitro ADME
P‐gp [7] = target: T1, P‐gp; experiment: In vitro transporter substrate assessment; type: in vitro ADME
BCRP = BCRP (Homo sapiens, UniProt Q9UNQ0); experiment: In vitro transporter substrate assessment; type: in vitro ADME
OATP1B1 [8] = target: T2, OATP1B1; experiment: In vitro transporter substrate assessment; type: in vitro ADME
OATP1B3 [9] = target: T3, OATP1B3; experiment: In vitro transporter substrate assessment; type: in vitro ADME
[10] = Phase 1 DDI study 004 part A: lemborexant plasma PK with/without itraconazole; type: in vivo, human
[11] = Phase 1 DDI study 004 part A: lemborexant plasma PK with/without rifampin; type: in vivo, human
[12] = Phase 1 DDI study 012: lemborexant plasma PK with/without fluconazole; type: in vivo, human; conditions: for AUC: human, plasma
[13] = Safety assessments in phase 1 DDI studies 004 and 012; type: in vivo, human
Summary of the method: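 Two open-label single-site phase 1 studies in healthy adults, morning dosing. Test compound 10 mg was given alone and with a strong CYP3A inhibitor (200 mg) or inducer (600 mg) daily for 20 days, or with a moderate CYP3A inhibitor (400 mg, then 200 mg daily). It was also given daily for 13 days around CYP3A/CYP2B6 probe substrates. All treatment-emergent and serious AEs were recorded, with serum chemistry, hematology and urinalysis.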

[14] = type: in vivo, human; conditions: for estimated lemborexant exposure: population PK model
[15] = both phase 3 studies; cited from earlier work
[16] = Phase 1 DDI study 004 part B: midazolam; conditions: clinically relevant concentrations, daily dosing up to 10 mg
[17] = coadministration with itraconazole
[18] = lemborexant + itraconazole / lemborexant alone
[19] = lemborexant + rifampin / lemborexant alone
[20] = coadministration with fluconazole
[21] = lemborexant + fluconazole / lemborexant alone
[22] = rifampin cohort, N = 15, lemborexant alone days 1‐14, with rifampin days 22‐35

T2 sequence (Q9Y6L6 whole entry): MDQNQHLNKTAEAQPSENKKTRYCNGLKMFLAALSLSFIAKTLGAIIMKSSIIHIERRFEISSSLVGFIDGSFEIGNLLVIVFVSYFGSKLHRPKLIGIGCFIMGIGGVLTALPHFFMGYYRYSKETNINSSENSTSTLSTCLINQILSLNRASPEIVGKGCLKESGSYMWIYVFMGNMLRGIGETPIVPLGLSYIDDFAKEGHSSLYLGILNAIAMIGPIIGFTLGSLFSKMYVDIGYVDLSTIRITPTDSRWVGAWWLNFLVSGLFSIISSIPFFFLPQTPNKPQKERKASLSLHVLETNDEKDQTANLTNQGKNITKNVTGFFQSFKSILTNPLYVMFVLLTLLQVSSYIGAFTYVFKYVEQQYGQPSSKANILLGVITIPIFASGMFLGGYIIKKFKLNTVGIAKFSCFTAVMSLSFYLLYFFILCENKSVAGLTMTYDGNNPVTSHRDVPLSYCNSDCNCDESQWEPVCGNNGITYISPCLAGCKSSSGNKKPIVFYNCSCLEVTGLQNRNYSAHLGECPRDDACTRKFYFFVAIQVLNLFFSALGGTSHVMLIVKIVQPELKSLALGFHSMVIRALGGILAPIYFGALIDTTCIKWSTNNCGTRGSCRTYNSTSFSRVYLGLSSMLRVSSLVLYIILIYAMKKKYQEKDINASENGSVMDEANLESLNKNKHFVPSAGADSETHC
T1 sequence (P08183 whole entry): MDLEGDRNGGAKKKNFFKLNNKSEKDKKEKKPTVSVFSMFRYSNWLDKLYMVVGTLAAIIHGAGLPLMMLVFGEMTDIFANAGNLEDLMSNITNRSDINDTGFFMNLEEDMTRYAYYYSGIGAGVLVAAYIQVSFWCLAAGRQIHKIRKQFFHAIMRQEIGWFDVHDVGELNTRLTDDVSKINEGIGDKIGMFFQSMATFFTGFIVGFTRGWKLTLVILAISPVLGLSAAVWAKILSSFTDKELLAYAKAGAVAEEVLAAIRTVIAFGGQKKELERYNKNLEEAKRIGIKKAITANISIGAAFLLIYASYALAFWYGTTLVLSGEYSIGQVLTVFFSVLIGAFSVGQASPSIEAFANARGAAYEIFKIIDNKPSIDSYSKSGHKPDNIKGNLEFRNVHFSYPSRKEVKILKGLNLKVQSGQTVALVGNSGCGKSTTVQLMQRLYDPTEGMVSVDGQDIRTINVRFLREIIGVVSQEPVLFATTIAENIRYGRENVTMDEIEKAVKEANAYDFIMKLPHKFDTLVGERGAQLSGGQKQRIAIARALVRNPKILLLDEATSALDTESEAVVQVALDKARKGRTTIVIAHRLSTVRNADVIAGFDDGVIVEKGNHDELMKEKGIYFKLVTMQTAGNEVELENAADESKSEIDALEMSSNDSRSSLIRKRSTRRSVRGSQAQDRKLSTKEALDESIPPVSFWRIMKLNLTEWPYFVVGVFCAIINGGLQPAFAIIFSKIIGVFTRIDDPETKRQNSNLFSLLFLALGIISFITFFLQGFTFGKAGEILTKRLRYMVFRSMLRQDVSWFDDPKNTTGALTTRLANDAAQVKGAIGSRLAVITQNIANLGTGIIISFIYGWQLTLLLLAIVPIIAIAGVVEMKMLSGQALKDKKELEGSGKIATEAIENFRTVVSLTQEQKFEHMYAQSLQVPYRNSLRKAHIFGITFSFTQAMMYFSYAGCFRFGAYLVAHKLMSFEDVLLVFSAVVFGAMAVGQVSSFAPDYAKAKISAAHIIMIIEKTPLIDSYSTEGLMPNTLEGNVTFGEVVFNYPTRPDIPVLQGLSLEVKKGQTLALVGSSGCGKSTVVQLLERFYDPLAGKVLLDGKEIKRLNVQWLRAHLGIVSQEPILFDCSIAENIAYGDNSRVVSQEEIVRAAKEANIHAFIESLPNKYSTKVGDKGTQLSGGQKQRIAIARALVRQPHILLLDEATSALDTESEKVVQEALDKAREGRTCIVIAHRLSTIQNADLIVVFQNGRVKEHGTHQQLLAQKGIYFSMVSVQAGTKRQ
T3 sequence (Q9NPD5 whole entry): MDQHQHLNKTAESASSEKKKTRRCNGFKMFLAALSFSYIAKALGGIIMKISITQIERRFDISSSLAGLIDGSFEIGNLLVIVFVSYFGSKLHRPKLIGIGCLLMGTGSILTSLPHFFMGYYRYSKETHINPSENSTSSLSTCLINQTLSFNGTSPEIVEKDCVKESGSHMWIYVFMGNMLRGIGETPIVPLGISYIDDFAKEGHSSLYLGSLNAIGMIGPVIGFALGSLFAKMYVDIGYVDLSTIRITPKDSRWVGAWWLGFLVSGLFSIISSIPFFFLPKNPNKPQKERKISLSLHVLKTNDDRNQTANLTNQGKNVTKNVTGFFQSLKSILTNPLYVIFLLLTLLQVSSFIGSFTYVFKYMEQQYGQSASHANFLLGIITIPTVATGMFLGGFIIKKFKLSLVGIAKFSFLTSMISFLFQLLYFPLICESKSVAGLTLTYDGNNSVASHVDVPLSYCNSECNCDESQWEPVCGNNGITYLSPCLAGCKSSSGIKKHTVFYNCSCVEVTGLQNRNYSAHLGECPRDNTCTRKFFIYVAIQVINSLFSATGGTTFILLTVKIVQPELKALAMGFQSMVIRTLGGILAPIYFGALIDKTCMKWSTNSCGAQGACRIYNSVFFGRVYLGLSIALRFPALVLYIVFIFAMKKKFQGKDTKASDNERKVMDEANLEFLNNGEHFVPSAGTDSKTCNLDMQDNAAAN
Sequence of OAT3 (Q8TCC7 whole entry): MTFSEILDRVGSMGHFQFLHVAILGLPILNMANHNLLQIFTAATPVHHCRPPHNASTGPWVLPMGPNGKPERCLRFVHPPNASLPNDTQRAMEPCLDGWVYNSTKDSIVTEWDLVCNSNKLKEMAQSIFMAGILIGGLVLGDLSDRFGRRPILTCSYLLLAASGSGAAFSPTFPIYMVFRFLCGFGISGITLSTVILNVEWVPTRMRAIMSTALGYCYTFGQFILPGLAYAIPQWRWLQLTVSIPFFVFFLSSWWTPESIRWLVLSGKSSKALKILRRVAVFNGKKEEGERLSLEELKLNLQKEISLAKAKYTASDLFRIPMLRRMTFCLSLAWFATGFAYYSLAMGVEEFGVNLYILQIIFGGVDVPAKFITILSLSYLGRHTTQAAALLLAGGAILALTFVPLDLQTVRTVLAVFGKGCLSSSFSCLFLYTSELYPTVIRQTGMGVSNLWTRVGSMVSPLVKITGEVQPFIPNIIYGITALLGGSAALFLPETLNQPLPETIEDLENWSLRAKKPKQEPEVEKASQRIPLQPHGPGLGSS
Sequence of CYP2C19 (P33261 whole entry): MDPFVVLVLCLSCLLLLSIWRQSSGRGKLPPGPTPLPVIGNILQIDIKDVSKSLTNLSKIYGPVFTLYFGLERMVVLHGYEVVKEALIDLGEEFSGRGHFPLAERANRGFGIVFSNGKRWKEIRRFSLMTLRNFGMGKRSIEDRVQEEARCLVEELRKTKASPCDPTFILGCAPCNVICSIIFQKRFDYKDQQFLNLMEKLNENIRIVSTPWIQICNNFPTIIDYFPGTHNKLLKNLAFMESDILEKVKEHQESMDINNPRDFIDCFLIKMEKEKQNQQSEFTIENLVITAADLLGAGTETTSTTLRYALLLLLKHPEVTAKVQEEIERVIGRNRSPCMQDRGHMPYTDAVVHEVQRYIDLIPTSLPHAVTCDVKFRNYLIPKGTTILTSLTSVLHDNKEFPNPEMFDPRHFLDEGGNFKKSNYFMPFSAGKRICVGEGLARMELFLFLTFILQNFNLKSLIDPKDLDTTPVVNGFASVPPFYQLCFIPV
Sequence of CYP2B6 (P20813 whole entry): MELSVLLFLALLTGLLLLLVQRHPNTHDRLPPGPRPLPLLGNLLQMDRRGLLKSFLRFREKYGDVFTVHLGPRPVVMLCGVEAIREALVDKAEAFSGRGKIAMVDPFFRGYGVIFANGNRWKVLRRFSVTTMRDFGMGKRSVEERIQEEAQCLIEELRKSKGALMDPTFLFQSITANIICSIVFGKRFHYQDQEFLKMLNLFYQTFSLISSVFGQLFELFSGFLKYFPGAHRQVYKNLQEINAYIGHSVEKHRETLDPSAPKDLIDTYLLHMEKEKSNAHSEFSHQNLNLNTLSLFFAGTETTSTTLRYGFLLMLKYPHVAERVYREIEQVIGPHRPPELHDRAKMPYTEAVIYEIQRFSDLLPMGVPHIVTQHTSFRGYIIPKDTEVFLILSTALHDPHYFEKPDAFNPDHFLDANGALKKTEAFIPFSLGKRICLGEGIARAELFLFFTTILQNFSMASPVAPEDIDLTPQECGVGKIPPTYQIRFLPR
Sequence of MATE2‐K (Q86VL8 1-566 isoform Q86VL8-3): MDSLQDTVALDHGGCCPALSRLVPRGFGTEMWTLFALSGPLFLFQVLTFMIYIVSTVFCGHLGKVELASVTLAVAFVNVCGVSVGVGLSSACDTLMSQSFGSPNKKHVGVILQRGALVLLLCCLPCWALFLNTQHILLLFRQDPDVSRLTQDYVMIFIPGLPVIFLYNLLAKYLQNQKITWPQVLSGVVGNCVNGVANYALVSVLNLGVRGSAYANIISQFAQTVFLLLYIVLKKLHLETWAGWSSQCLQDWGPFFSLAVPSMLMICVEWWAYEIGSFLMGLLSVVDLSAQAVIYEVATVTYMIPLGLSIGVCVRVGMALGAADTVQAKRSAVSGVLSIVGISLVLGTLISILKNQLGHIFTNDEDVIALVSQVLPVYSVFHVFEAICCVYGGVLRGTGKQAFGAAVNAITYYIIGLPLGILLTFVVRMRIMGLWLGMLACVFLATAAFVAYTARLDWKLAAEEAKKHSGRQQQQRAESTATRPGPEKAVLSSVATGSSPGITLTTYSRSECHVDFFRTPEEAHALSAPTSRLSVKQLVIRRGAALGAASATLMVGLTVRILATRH

Compound: Cc1ncc(OC[C@@]2(c3cccc(F)c3)C[C@H]2C(=O)Nc2ccc(F)cn2)c(C)n1 [Lemborexant, (1R,2S)‐2‐{[(2,4‐dimethylpyrimidin‐5‐yl)oxy]methyl}‐2‐(3‐fluorophenyl)‐N‐(5‐fluoropyridin‐2‐yl)cyclopropanecarboxamide]
- KI (inactivation) (CYP3A [1]): 25.2 µM
- inhibition at 30 μmol/L (CYP3A [1]): 61.5%
- kinact (CYP3A [1]): 0.000838 s⁻¹
- induction of CYP3A (CYP3A [2]): have the potential to induce
- inhibition of CYP1A2 (CYP1A2): do not inhibit
- inhibition of CYP2B6 (CYP2B6): do not inhibit
- inhibition of CYP2C8 (CYP2C8): do not inhibit
- inhibition of CYP2C9 (CYP2C9): do not inhibit
- inhibition of CYP2A6 (CYP2A6): do not inhibit
- inhibition of CYP2C19 (CYP2C19): do not inhibit
- inhibition of CYP2E1 (CYP2E1): do not inhibit
- inhibition of P‐gp (P‐gp [3]): do not inhibit
- inhibition of breast cancer resistance protein [4]: do not inhibit
- inhibition of bile salt export pump (bile salt export pump): do not inhibit
- inhibition of OAT3 (OAT3): do not inhibit
- inhibition of OATP1B1 (OATP1B1 [5]): do not inhibit
- inhibition of OATP1B3 (OATP1B3 [6]): do not inhibit
- inhibition of OCT1 (OCT1): do not inhibit
- inhibition of MATE2‐K (MATE2‐K): do not inhibit
- substrate of P‐gp (P‐gp [7]): potential poor substrate
- substrate of BCRP (BCRP): neither lemborexant nor M10 was a substrate
- substrate of OATP1B1 (OATP1B1 [8]): neither lemborexant nor M10 was a substrate
- substrate of OATP1B3 (OATP1B3 [9]): neither lemborexant nor M10 was a substrate
- increase in lemborexant AUC0–inf [10, 17]: 3.7 fold
- increase in lemborexant Cmax [10, 17]: 1.4 fold
- half-life ([10]; human, plasma, 10 mg): 54.4 h
- AUC ([10]; human, plasma, 10 mg, AUC0‐inf, Geometric LSM, lemborexant 10 mg alone, n = 15, itraconazole cohort): 433 ng·h/mL
- AUC ([10]; human, plasma, 10 mg, AUC0‐inf, Mean (SD), lemborexant 10 mg alone, itraconazole cohort): 464 ng·h/mL
- AUC ([10]; human, plasma, 10 mg, AUC0‐t, Mean (SD), lemborexant 10 mg alone, itraconazole cohort): 437 ng·h/mL
- AUC ([10]; human, plasma, AUC0‐inf, Geometric LSM, lemborexant 10 mg + itraconazole 200 mg, n = 11): 1600 ng·h/mL
- AUC ([10]; human, plasma, AUC0‐inf, Mean (SD), lemborexant 10 mg + itraconazole 200 mg): 1640 ng·h/mL
- AUC ([10]; human, plasma, AUC0‐t, Geometric LSM, lemborexant 10 mg + itraconazole 200 mg once daily, n = 14): 1480 ng·h/mL
- AUC ([10]; human, plasma, AUC0‐t, Mean (SD), lemborexant 10 mg + itraconazole 200 mg): 1540 ng·h/mL
- Cmax ([10]; human, plasma, Cmax, Mean (SD), lemborexant 10 mg + itraconazole 200 mg): 75 ng/mL
- AUC0‐inf, Geometric Mean Ratio (90%CI) [10, 18]: 3.702 (3.183‐4.306)
- AUC0‐t, Geometric Mean Ratio (90%CI) [10, 18]: 3.605 (3.122‐4.162)
- Cmax, Geometric Mean Ratio (90%CI) [10, 18]: 1.360 (1.181‐1.567)
- decrease in lemborexant AUC0‐inf ([11]; coadministration with rifampin): > 90%
- decrease in lemborexant Cmax ([11]; coadministration with rifampin): > 90%
- half-life ([11]; human, plasma, 10 mg): 45.6 h
- AUC ([11]; human, plasma, 10 mg, AUC0‐inf, Geometric LSM, lemborexant 10 mg alone, n = 15, rifampin cohort): 389 ng·h/mL
- AUC ([11]; human, plasma, 10 mg, AUC0‐inf, Mean (SD), lemborexant 10 mg alone, rifampin cohort): 428 ng·h/mL
- AUC ([11]; human, plasma, 10 mg, AUC0‐t, Mean (SD), lemborexant 10 mg alone, rifampin cohort): 409 ng·h/mL
- Cmax ([11]; human, plasma, 10 mg, Geometric LSM, lemborexant 10 mg alone, n = 15, rifampin cohort): 55.5 ng/mL
- Cmax ([11]; human, plasma, 10 mg, Mean (SD), lemborexant 10 mg alone, rifampin cohort): 58.9 ng/mL
- AUC ([11]; human, plasma, AUC0‐inf, Geometric LSM, lemborexant 10 mg + rifampin 600 mg, n = 9): 13.4 ng·h/mL
- AUC ([11]; human, plasma, AUC0‐inf, Mean (SD), lemborexant 10 mg + rifampin 600 mg): 15.8 ng·h/mL
- AUC ([11]; human, plasma, AUC0‐t, Geometric LSM, lemborexant 10 mg + rifampin 600 mg once daily, n = 15): 12.3 ng·h/mL
- AUC ([11]; human, plasma, AUC0‐t, Mean (SD), lemborexant 10 mg + rifampin 600 mg): 13.5 ng·h/mL
- Cmax ([11]; human, plasma, Geometric LSM, lemborexant 10 mg + rifampin 600 mg, n = 15): 4.7 ng/mL
- Cmax ([11]; human, plasma, Mean (SD), lemborexant 10 mg + rifampin 600 mg): 5.3 ng/mL
- AUC0‐inf, Geometric Mean Ratio (90%CI) [11, 19]: 0.034 (0.026‐0.045)
- AUC0‐t, Geometric Mean Ratio (90%CI) [11, 19]: 0.033 (0.027‐0.040)
- Cmax, Geometric Mean Ratio (90%CI) [11, 19]: 0.085 (0.067‐0.107)
- increase in lemborexant AUC0–inf [12, 20]: ~4 fold
- increase in lemborexant Cmax [12, 20]: 1.6 fold
- AUC ([12]; AUC0‐inf, Geometric LSM, lemborexant 10 mg + fluconazole 200 mg, n = 12): 1560 ng·h/mL
- AUC ([12]; AUC0‐inf, Mean (SD), lemborexant 10 mg + fluconazole 200 mg): 1540 ng·h/mL
- AUC ([12]; AUC0‐t, Geometric LSM, lemborexant 10 mg + fluconazole 200 mg once daily, n = 14): 1330 ng·h/mL
- AUC ([12]; AUC0‐t, Mean (SD), lemborexant 10 mg + fluconazole 200 mg): 1360 ng·h/mL
- AUC0‐inf, Geometric Mean Ratio (90%CI) [12, 21]: 4.175 (3.828‐4.553)
- AUC0‐t, Geometric Mean Ratio (90%CI) [12, 21]: 3.759 (3.486‐4.053)
- Cmax, Geometric Mean Ratio (90%CI) [12, 21]: 1.622 (1.336‐1.969)
- subjects who experienced sleep paralysis ([13]; across the phase 1 studies): 4 subjects
- time of sleep paralysis after lemborexant dosing ([13]; all cases): ≤ 1 h
- severity of sleep paralysis ([13]; all cases, resolved, no discontinuation): mild
- changes in laboratory values, vital signs, electrocardiograms, or physical examination findings ([13]; phase 1 DDI studies): no clinically important changes
- tolerability ([13]; phase 1 studies): generally well tolerated
- AEs [13, 22]: 4 (26.7) n (%)
- AEs leading to study discontinuation [13, 22]: 0 n (%)
- AEs, Mild [13, 22]: 4 (26.7) n (%)
- AEs, Moderate [13, 22]: 0 n (%)
- AEs, Severe [13, 22]: 0 n (%)
- Death [13, 22]: 0 n (%)
- SAEs [13, 22]: 0 n (%)
- Treatment‐related AEs [13, 22]: 2 (13.3) n (%)
- higher exposure with weak CYP3A inhibitors ([14]; average, with versus without weak CYP3A inhibitors): 30%
- estimated lemborexant exposure ([14]; subjects coadministered weak CYP3A inhibitors, n = 15, studies 303 and 304): 420 ng·h/mL
- estimated lemborexant exposure ([14]; subjects not coadministered weak CYP3A inhibitors, n = 257, studies 303 and 304): 330 ng·h/mL
- degree of CYP3A inhibition (exposure ratio) ([14]; with versus without weak CYP3A inhibitors): 1.3 fold
- tolerability [15]: well tolerated
- clinical effect on CYP2B6 [16]: has the potential to induce CYP2B6
